{
  "source": "ChEMBL document CHEMBL3739382",
  "about": "(Eur J Med Chem, 2015)",
  "key": {"[1]": {"biological_target": "T1, Tyrosinase (Agaricus bisporus) (UniProt O42713)", "T1 sequence (whole entry)": "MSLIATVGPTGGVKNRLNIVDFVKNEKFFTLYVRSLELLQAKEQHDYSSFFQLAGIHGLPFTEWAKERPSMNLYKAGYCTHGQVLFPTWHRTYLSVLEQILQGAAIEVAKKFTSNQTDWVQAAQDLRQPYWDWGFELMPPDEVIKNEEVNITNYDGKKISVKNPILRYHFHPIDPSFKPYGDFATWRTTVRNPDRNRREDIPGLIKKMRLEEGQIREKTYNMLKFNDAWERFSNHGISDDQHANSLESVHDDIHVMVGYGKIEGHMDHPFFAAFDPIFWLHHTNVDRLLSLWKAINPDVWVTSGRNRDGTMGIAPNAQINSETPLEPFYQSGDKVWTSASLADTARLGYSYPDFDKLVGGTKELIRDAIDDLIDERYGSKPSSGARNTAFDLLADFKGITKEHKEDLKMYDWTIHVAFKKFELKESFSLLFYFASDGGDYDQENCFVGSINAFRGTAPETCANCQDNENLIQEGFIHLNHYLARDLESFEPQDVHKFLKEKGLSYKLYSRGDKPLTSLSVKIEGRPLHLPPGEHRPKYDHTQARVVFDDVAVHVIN", "assay": "Non-competitive inhibition of mushroom tyrosinase using L-tyrosine as substrate by Lineweaver-Burk plots analysis", "how_it_was_run": "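Absorbance at 475 nm read at 30 °C in PBS with 5% DMSO. Global nonlinear Michaelis–Menten fitting over four inhibition models gave Vmax, Km, Kic and Kiu, with the model chosen by minimal χ2.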"}, "[2]": {"biological_target": "T1, Tyrosinase (Agaricus bisporus)", "assay": "Binding affinity to mushroom tyrosinase assessed as fluorescence quenching"}, "[3]": {"biological_target": "T2, Tyrosinase (Mus musculus) (UniProt P11344)", "T2 sequence (whole entry)": "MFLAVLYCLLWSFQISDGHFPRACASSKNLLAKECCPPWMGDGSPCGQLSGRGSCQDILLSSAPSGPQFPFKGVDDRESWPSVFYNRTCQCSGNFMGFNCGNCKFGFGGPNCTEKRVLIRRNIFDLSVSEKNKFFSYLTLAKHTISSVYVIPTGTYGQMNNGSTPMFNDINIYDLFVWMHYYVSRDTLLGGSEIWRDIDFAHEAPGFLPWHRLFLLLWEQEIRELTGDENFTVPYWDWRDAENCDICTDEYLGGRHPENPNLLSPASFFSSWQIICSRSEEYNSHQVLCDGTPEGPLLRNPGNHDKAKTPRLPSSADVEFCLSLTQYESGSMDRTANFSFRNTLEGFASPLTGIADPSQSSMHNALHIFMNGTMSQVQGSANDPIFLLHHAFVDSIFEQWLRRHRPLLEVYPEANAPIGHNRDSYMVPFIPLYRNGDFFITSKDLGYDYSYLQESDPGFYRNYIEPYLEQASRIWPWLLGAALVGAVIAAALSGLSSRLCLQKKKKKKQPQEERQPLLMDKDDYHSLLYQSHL", "assay": "Inhibition of tyrosinase in mouse B16F10 cells assessed as remaining melanin production at 10 uM relative to control", "conditions": "B16-F10"}, "[4]": {"assay": "Cytotoxicity against mouse B16F10 cells assessed as cell survival at 50 uM after 48 hrs by MTT assay", "assay_type": "cell-based, B16-F10", "conditions": "read-out: Survival"}, "Tyrosinase [5]": {"biological_target": "T3, Tyrosinase (Agaricus bisporus, UniProt O42713)", "T3 sequence (O42713 whole entry)": "T1 sequence (whole entry)", "assay": "Inhibition of mushroom tyrosinase using L-tyrosine as substrate"}, "[6]": {"biological_target": "T2, Tyrosinase (Mus musculus)", "assay": "Inhibition of tyrosinase in mouse B16F10 cells assessed as remaining melanin production at 20 uM relative to control", "conditions": "B16-F10"}, "[7]": {"biological_target": "T2, Tyrosinase (Mus musculus)", "assay": "Inhibition of tyrosinase in mouse B16F10 cell lysates using DOPA as substrate relative to control", "assay_type": "cell-free", "parameters": "concentration or dose not given beside the values", "conditions": "B16-F10, concentration not given here"}, "[8]": {"biological_target": "T2, Tyrosinase (Mus musculus)", "assay": "Inhibition of tyrosinase in mouse B16F10 cells assessed as remaining melanin production at 50 uM relative to control", "conditions": "B16-F10"}, "Tyrosinase [9]": {"biological_target": "T3, Tyrosinase", "assay": "Competitive inhibition of mushroom tyrosinase using L-tyrosine as substrate by Lineweaver-Burk plots analysis", "how_it_was_run": "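Global nonlinear Michaelis–Menten fitting over four inhibition models gave Vmax, Km, Kic and Kiu, with the model chosen by minimal χ2.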"}},
  "data": [
    {"smiles": "NC(=S)c1cccnc1", "values": [
      {"measurement": "Kic", "setting": "[1]", "value": 4.3, "unit": "µM"},
      {"measurement": "KSV", "setting": "[2]", "value": 8.5, "unit": "×10³ /M"},
      {"measurement": "residual activity", "setting": "[3]", "value": 109, "unit": "%"},
      {"measurement": "viability at 48 h, 50 µM", "setting": "[4]", "value": 108, "unit": "%"},
      {"measurement": "IC50", "setting": "Tyrosinase [5]", "value": 7.5, "unit": "µM"},
      {"measurement": "residual activity", "setting": "[6]", "value": 104, "unit": "%"},
      {"measurement": "inhibition", "setting": "[7]", "value": 83, "unit": "%"},
      {"measurement": "residual activity", "setting": "[8]", "value": 106, "unit": "%"}
    ]},
    {"smiles": "NC(=S)Nc1ccccc1", "note": "[PHENYLTHIOUREA]", "values": [
      {"measurement": "KSV", "setting": "[2]", "value": 2.4, "unit": "×10³ /M"},
      {"measurement": "residual activity", "setting": "[3]", "value": 63, "unit": "%"},
      {"measurement": "viability at 48 h, 50 µM", "setting": "[4]", "value": 106, "unit": "%"},
      {"measurement": "residual activity", "setting": "[6]", "value": 55, "unit": "%"},
      {"measurement": "inhibition", "setting": "[7]", "value": 27, "unit": "%"},
      {"measurement": "residual activity", "setting": "[8]", "value": 54, "unit": "%"}
    ]},
    {"smiles": "CCc1cc(C(N)=S)ccn1", "note": "[ETHIONAMIDE]", "values": [
      {"measurement": "Kic", "setting": "[1]", "value": 1.9, "unit": "µM"},
      {"measurement": "KSV", "setting": "[2]", "value": 9.5, "unit": "×10³ /M"},
      {"measurement": "residual activity", "setting": "[3]", "value": 107, "unit": "%"},
      {"measurement": "viability at 48 h, 50 µM", "setting": "[4]", "value": 106, "unit": "%"},
      {"measurement": "IC50", "setting": "Tyrosinase [5]", "value": 4, "unit": "µM"},
      {"measurement": "residual activity", "setting": "[6]", "value": 104, "unit": "%"},
      {"measurement": "inhibition", "setting": "[7]", "value": 88, "unit": "%"},
      {"measurement": "residual activity", "setting": "[8]", "value": 104, "unit": "%"}
    ]},
    {"smiles": "NC(=S)c1ccccc1", "values": [
      {"measurement": "Kic", "setting": "[1]", "value": 0.7, "unit": "µM"},
      {"measurement": "KSV", "setting": "[2]", "value": 9.2, "unit": "×10³ /M"},
      {"measurement": "residual activity", "setting": "[3]", "value": 103, "unit": "%"},
      {"measurement": "viability at 48 h, 50 µM", "setting": "[4]", "value": 117, "unit": "%"},
      {"measurement": "IC50", "setting": "Tyrosinase [5]", "value": 2.8, "unit": "µM"},
      {"measurement": "residual activity", "setting": "[6]", "value": 93, "unit": "%"},
      {"measurement": "inhibition", "setting": "[7]", "value": 72, "unit": "%"},
      {"measurement": "residual activity", "setting": "[8]", "value": 63, "unit": "%"}
    ]},
    {"smiles": "NNC(=O)c1ccncc1", "note": "[ISONIAZID]", "values": [
      {"measurement": "KSV", "setting": "[2]", "value": 1.7, "unit": "×10³ /M"},
      {"measurement": "residual activity", "setting": "[3]", "value": 104, "unit": "%"},
      {"measurement": "viability at 48 h, 50 µM", "setting": "[4]", "value": 103, "unit": "%"},
      {"measurement": "IC50", "setting": "Tyrosinase [5]", "value": "> 1000", "unit": "µM"},
      {"measurement": "residual activity", "setting": "[6]", "value": 100, "unit": "%"},
      {"measurement": "inhibition", "setting": "[7]", "value": 97, "unit": "%"},
      {"measurement": "residual activity", "setting": "[8]", "value": 102, "unit": "%"}
    ]},
    {"smiles": "CC(=O)Nc1ccccc1", "note": "[ACETANILIDE]", "values": [
      {"measurement": "KSV", "setting": "[2]", "value": 1, "unit": "×10³ /M"},
      {"measurement": "residual activity", "setting": "[3]", "value": 105, "unit": "%"},
      {"measurement": "viability at 48 h, 50 µM", "setting": "[4]", "value": 116, "unit": "%"},
      {"measurement": "IC50", "setting": "Tyrosinase [5]", "value": "> 1000", "unit": "µM"},
      {"measurement": "residual activity", "setting": "[6]", "value": 103, "unit": "%"},
      {"measurement": "inhibition", "setting": "[7]", "value": 99, "unit": "%"},
      {"measurement": "residual activity", "setting": "[8]", "value": 102, "unit": "%"}
    ]},
    {"smiles": "NC(=S)c1ccccn1", "values": [
      {"measurement": "Kic", "setting": "[1]", "value": 2.7, "unit": "µM"},
      {"measurement": "KSV", "setting": "[2]", "value": 9, "unit": "×10³ /M"},
      {"measurement": "residual activity", "setting": "[3]", "value": 98, "unit": "%"},
      {"measurement": "viability at 48 h, 50 µM", "setting": "[4]", "value": 105, "unit": "%"},
      {"measurement": "IC50", "setting": "Tyrosinase [5]", "value": 14.4, "unit": "µM"},
      {"measurement": "residual activity", "setting": "[6]", "value": 80, "unit": "%"},
      {"measurement": "inhibition", "setting": "[7]", "value": 78, "unit": "%"},
      {"measurement": "residual activity", "setting": "[8]", "value": 56, "unit": "%"}
    ]},
    {"smiles": "NC(=S)c1ccncc1", "values": [
      {"measurement": "Kic", "setting": "[1]", "value": 22.3, "unit": "µM"},
      {"measurement": "KSV", "setting": "[2]", "value": 7.5, "unit": "×10³ /M"},
      {"measurement": "residual activity", "setting": "[3]", "value": 106, "unit": "%"},
      {"measurement": "viability at 48 h, 50 µM", "setting": "[4]", "value": 110, "unit": "%"},
      {"measurement": "IC50", "setting": "Tyrosinase [5]", "value": 43.8, "unit": "µM"},
      {"measurement": "residual activity", "setting": "[6]", "value": 103, "unit": "%"},
      {"measurement": "inhibition", "setting": "[7]", "value": 93, "unit": "%"},
      {"measurement": "residual activity", "setting": "[8]", "value": 104, "unit": "%"}
    ]},
    {"smiles": "CC(=S)Nc1ccccc1", "values": [
      {"measurement": "KSV", "setting": "[2]", "value": 8.3, "unit": "×10³ /M"},
      {"measurement": "residual activity", "setting": "[3]", "value": 91, "unit": "%"},
      {"measurement": "viability at 48 h, 50 µM", "setting": "[4]", "value": 116, "unit": "%"},
      {"measurement": "IC50", "setting": "Tyrosinase [5]", "value": 4.1, "unit": "µM"},
      {"measurement": "residual activity", "setting": "[6]", "value": 75, "unit": "%"},
      {"measurement": "inhibition", "setting": "[7]", "value": 42, "unit": "%"},
      {"measurement": "Ki", "setting": "Tyrosinase [9]", "value": 1200, "unit": "nM"},
      {"measurement": "residual activity", "setting": "[8]", "value": 57, "unit": "%"}
    ]},
    {"smiles": "CCCc1cc(C(N)=S)ccn1", "note": "[PROTIONAMIDE]", "values": [
      {"measurement": "Kic", "setting": "[1]", "value": 2.4, "unit": "µM"},
      {"measurement": "KSV", "setting": "[2]", "value": 10.2, "unit": "×10³ /M"},
      {"measurement": "residual activity", "setting": "[3]", "value": 105, "unit": "%"},
      {"measurement": "viability at 48 h, 50 µM", "setting": "[4]", "value": 121, "unit": "%"},
      {"measurement": "IC50", "setting": "Tyrosinase [5]", "value": 4.5, "unit": "µM"},
      {"measurement": "residual activity", "setting": "[6]", "value": 103, "unit": "%"},
      {"measurement": "inhibition", "setting": "[7]", "value": 84, "unit": "%"},
      {"measurement": "residual activity", "setting": "[8]", "value": 100, "unit": "%"}
    ]}
  ]
}
